Experimental data: ChEMBL document CHEMBL4196178, “Structure-Based Drug Design of Potent Pyrazole Derivatives against Rhinovirus Replication” (J Med Chem, 2018)
Calls of active or inactive are those of the source. The calls are words filed in the database; no cut-off is given here.

target: T1, VP1 capsid protein (Human rhinovirus sp.) (UniProt Q7T664); assay: Inhibition of Rhinovirus B14 capsid infected in human HeLa Rh cells assessed as number of wells with full cytopathic effect at 2 times EC50 concentration after 3rd passage measured after 3 days by MTS assay relative to control; format: cell-based; design: scale not given: the % may be the effect or the level left; conditions: not given
T1 sequence (whole entry): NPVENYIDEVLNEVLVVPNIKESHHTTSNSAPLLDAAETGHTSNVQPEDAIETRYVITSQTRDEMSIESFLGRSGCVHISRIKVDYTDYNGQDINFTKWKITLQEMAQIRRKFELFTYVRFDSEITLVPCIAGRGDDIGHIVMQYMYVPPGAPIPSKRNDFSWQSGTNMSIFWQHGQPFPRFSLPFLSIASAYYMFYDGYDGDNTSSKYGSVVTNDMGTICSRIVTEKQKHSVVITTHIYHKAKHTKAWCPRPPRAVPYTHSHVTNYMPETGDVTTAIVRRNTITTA
Outline: (§1)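 Confluent HeLa cells were infected with wild-type RV-B14 with compound present at 1x, 2x or 4x in vitro EC₅₀, n=4 wells. Supernatant was diluted 1:10 onto fresh HeLa cells with compound, for four passages. Value is percentage of wells with full CPE.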

SMILES	Activity [%]
Cn1cc(-c2ccc(CC(O)c3ccc(-n4cncn4)cc3)c([N+](=O)[O-])c2)cn1 (racemic)	25
Cc1cc(CCCOc2c(C)cc(-c3noc(C(F)(F)F)n3)cc2C)on1 [PLECONARIL]	100

test system: rhinovirus B14; assay: Inhibition of Rhinovirus B14 capsid infected in human HeLa Rh cells assessed as number of wells with full cytopathic effect at 4 times EC50 concentration after 2nd passage measured after 3 days by MTS assay relative to control; format: functional; design: scale not given: the % may be the effect or the level left; conditions: not given; outline: as §1

SMILES	Activity [%]
Cn1cc(-c2ccc(CC(O)c3ccc(-n4cncn4)cc3)c([N+](=O)[O-])c2)cn1 (racemic)	0
Cc1cc(CCCOc2c(C)cc(-c3noc(C(F)(F)F)n3)cc2C)on1 [PLECONARIL]	0

test system: not listed separately; assay: Selectivity index, ratio of CC50 for human HeLa Rh cells to EC50 for Rhinovirus B14 capsid infected in human HeLa Rh cells; format: toxicity, cell-based; conditions: read-out: Ratio CC50/EC50
Outline: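 SI = CC₅₀/EC₅₀ for RV-B14 in HeLa Rh cells, both from the same 3-day 35 °C MTS CPE assay. CC₅₀ was obtained by light-microscope scoring of compound-treated uninfected cells, and EC₅₀ from MTS dose-response. Both values were derived by logarithmic interpolation and reported as median ± median absolute deviation.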

SMILES	selectivity ratio
Cn1cc(-c2ccc(CC(O)c3ccc(-n4cncn4)cc3)c([N+](=O)[O-])c2)cn1 (racemic)	1420 to 3880
Cc1cc(CCCOc2c(C)cc(-c3noc(C(F)(F)F)n3)cc2C)on1 [PLECONARIL]	> 4040

target: T1, VP1 capsid protein (Human rhinovirus sp.); assay: Inhibition of Rhinovirus B14 capsid infected in human HeLa Rh cells assessed as number of wells with full cytopathic effect at 2 times EC50 concentration after 1st passage measured after 3 days by MTS assay relative to control; format: cell-based; design: scale not given: the % may be the effect or the level left; conditions: not given; outline: as §1

SMILES	Activity [%]
Cn1cc(-c2ccc(CC(O)c3ccc(-n4cncn4)cc3)c([N+](=O)[O-])c2)cn1 (racemic)	0
Cc1cc(CCCOc2c(C)cc(-c3noc(C(F)(F)F)n3)cc2C)on1 [PLECONARIL]	0

target: T1, VP1 capsid protein (Human rhinovirus sp.); assay: Inhibition of Rhinovirus B14 capsid infected in human HeLa Rh cells assessed as number of wells with full cytopathic effect at 4 times EC50 concentration after 4th passage measured after 3 days by MTS assay relative to control; format: cell-based; design: scale not given: the % may be the effect or the level left; conditions: not given; outline: as §1

SMILES	Activity [%]
Cn1cc(-c2ccc(CC(O)c3ccc(-n4cncn4)cc3)c([N+](=O)[O-])c2)cn1 (racemic)	0
Cc1cc(CCCOc2c(C)cc(-c3noc(C(F)(F)F)n3)cc2C)on1 [PLECONARIL]	25

test system: rhinovirus B14; assay: Antiviral activity against Rhinovirus B14 infected in human HeLa Rh cells assessed as reduction in viral replication at 1 uM administered at the time of infection measured after 8 hrs post infection by RT-qPCR analysis; format: functional, organism-based; conditions: not given
Outline: (§2)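 HeLa Rh cells adhered overnight, then given 1 µM compound 2 h before, at, or 2, 4 or 6 h after RV-B14 infection. Untreated infected cells served as controls. Cells lysed at 8 h post-infection, DNases heat-inactivated at 75 °C for 15 min. Intracellular viral RNA measured by SYBR one-step qRT-PCR against a gBlock standard series, reported as genome equivalents per sample.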

SMILES	Activity
Cn1cc(-c2ccc(CC(O)c3ccc(-n4cncn4)cc3)c([N+](=O)[O-])c2)cn1 (racemic)	Active
Cc1cc(CCCOc2c(C)cc(-c3noc(C(F)(F)F)n3)cc2C)on1 [PLECONARIL]	Active

target: T1, VP1 capsid protein (Human rhinovirus sp.); assay: Inhibition of Rhinovirus B14 capsid infected in human HeLa Rh cells assessed as number of wells with full cytopathic effect at EC50 concentration after 2nd passage measured after 3 days by MTS assay relative to control; format: cell-based; design: scale not given: the % may be the effect or the level left; conditions: not given; outline: as §1

SMILES	Activity [%]
Cn1cc(-c2ccc(CC(O)c3ccc(-n4cncn4)cc3)c([N+](=O)[O-])c2)cn1 (racemic)	50
Cc1cc(CCCOc2c(C)cc(-c3noc(C(F)(F)F)n3)cc2C)on1 [PLECONARIL]	100

test system: not listed separately; assay: Cytotoxicity against human HeLa Rh cells assessed as reduction in cell viability after 3 days by MTS assay; format: cell-based; conditions: not given

SMILES	CC50 at 72 h [µM]
Cn1cc(-c2ccc(CC(O)c3ccc(-n4cncn4)cc3)c([N+](=O)[O-])c2)cn1 (racemic)	256 to 699
Cc1cc(CCCOc2c(C)cc(-c3noc(C(F)(F)F)n3)cc2C)on1 [PLECONARIL]	> 131

test system: rhinovirus B14; assay: Antiviral activity against Rhinovirus B14 infected in human HeLa Rh cells assessed as reduction in viral replication at 1 uM administered at >= 2 hrs post infection measured after 8 hrs post infection by RT-qPCR analysis; format: functional, organism-based; conditions: not given; outline: as §2

SMILES	Activity
Cn1cc(-c2ccc(CC(O)c3ccc(-n4cncn4)cc3)c([N+](=O)[O-])c2)cn1 (racemic)	inactive
Cc1cc(CCCOc2c(C)cc(-c3noc(C(F)(F)F)n3)cc2C)on1 [PLECONARIL]	inactive

target: T1, VP1 capsid protein (Human rhinovirus sp.); assay: Inhibition of Rhinovirus B14 capsid infected in human HeLa Rh cells assessed as reduction in viral replication at 1 uM administered 2 hrs before infection measured after 8 hrs post infection by RT-qPCR analysis; format: cell-based; conditions: not given; outline: as §2

SMILES	inhibition
Cn1cc(-c2ccc(CC(O)c3ccc(-n4cncn4)cc3)c([N+](=O)[O-])c2)cn1 (racemic)	Active
Cc1cc(CCCOc2c(C)cc(-c3noc(C(F)(F)F)n3)cc2C)on1 [PLECONARIL]	Active

target: T1, VP1 capsid protein (Human rhinovirus sp.); assay: Inhibition of capsid of VP1 A150V mutant harboring Rhinovirus B14 assessed as reduction of virus induced cytopathic effect at 4 times EC50 concentration after 4th passage measured after 3 days by MTS assay; conditions: not given

SMILES	inhibition
Cn1cc(-c2ccc(CC(O)c3ccc(-n4cncn4)cc3)c([N+](=O)[O-])c2)cn1 (racemic)	inactive

target: T1, VP1 capsid protein (Human rhinovirus sp.); assay: Inhibition of capsid of VP1 C199W mutant harboring Rhinovirus B14 assessed as reduction of virus induced cytopathic effect at 1 times EC50 concentration after 4th passage measured after 3 days by MTS assay; conditions: not given

SMILES	inhibition
Cn1cc(-c2ccc(CC(O)c3ccc(-n4cncn4)cc3)c([N+](=O)[O-])c2)cn1 (racemic)	Active

target: T1, VP1 capsid protein (Human rhinovirus sp.); assay: Inhibition of Rhinovirus B14 capsid infected in human HeLa Rh cells assessed as number of wells with full cytopathic effect at 4 times EC50 concentration after 1st passage measured after 3 days by MTS assay relative to control; format: cell-based; design: scale not given: the % may be the effect or the level left; conditions: not given; outline: as §1

SMILES	Activity [%]
Cn1cc(-c2ccc(CC(O)c3ccc(-n4cncn4)cc3)c([N+](=O)[O-])c2)cn1 (racemic)	0
Cc1cc(CCCOc2c(C)cc(-c3noc(C(F)(F)F)n3)cc2C)on1 [PLECONARIL]	0

target: T1, VP1 capsid protein (Human rhinovirus sp.); assay: Inhibition of Rhinovirus B14 capsid infected in human HeLa Rh cells assessed as number of wells with full cytopathic effect at EC50 concentration after 4th passage measured after 3 days by MTS assay relative to control; format: cell-based; design: scale not given: the % may be the effect or the level left; conditions: not given; outline: as §1

SMILES	Activity [%]
Cn1cc(-c2ccc(CC(O)c3ccc(-n4cncn4)cc3)c([N+](=O)[O-])c2)cn1 (racemic)	100
Cc1cc(CCCOc2c(C)cc(-c3noc(C(F)(F)F)n3)cc2C)on1 [PLECONARIL]	100

target: T1, VP1 capsid protein (Human rhinovirus sp.); assay: Inhibition of Rhinovirus B14 capsid infected in human HeLa Rh cells assessed as number of wells with full cytopathic effect at 2 times EC50 concentration after 4th passage measured after 3 days by MTS assay relative to control; format: cell-based; design: scale not given: the % may be the effect or the level left; conditions: not given; outline: as §1

SMILES	Activity [%]
Cn1cc(-c2ccc(CC(O)c3ccc(-n4cncn4)cc3)c([N+](=O)[O-])c2)cn1 (racemic)	50
Cc1cc(CCCOc2c(C)cc(-c3noc(C(F)(F)F)n3)cc2C)on1 [PLECONARIL]	100

target: T1, VP1 capsid protein (Human rhinovirus sp.); assay: Inhibition of capsid of VP1 N105S mutant harboring Rhinovirus B14 assessed as reduction of virus induced cytopathic effect at 2 times EC50 concentration after 4th passage measured after 3 days by MTS assay; conditions: not given

SMILES	inhibition
Cn1cc(-c2ccc(CC(O)c3ccc(-n4cncn4)cc3)c([N+](=O)[O-])c2)cn1 (racemic)	Active

target: T1, VP1 capsid protein (Human rhinovirus sp.); assay: Inhibition of Rhinovirus B14 capsid infected in human HeLa Rh cells assessed as number of wells with full cytopathic effect at 2 times EC50 concentration after 2nd passage measured after 3 days by MTS assay relative to control; format: cell-based; design: scale not given: the % may be the effect or the level left; conditions: not given; outline: as §1

SMILES	Activity [%]
Cn1cc(-c2ccc(CC(O)c3ccc(-n4cncn4)cc3)c([N+](=O)[O-])c2)cn1 (racemic)	0
Cc1cc(CCCOc2c(C)cc(-c3noc(C(F)(F)F)n3)cc2C)on1 [PLECONARIL]	0

target: T1, VP1 capsid protein (Human rhinovirus sp.); assay: Inhibition of Rhinovirus B14 capsid infected in human HeLa Rh cells assessed as number of wells with full cytopathic effect at EC50 concentration after 3rd passage measured after 3 days by MTS assay relative to control; format: cell-based; design: scale not given: the % may be the effect or the level left; conditions: not given; outline: as §1

SMILES	Activity [%]
Cn1cc(-c2ccc(CC(O)c3ccc(-n4cncn4)cc3)c([N+](=O)[O-])c2)cn1 (racemic)	75
Cc1cc(CCCOc2c(C)cc(-c3noc(C(F)(F)F)n3)cc2C)on1 [PLECONARIL]	100

target: T1, VP1 capsid protein (Human rhinovirus sp.); assay: Inhibition of Rhinovirus B14 capsid infected in human HeLa Rh cells assessed as number of wells with full cytopathic effect at 4 times EC50 concentration after 3rd passage measured after 3 days by MTS assay relative to control; format: cell-based; design: scale not given: the % may be the effect or the level left; conditions: not given; outline: as §1

SMILES	Activity [%]
Cn1cc(-c2ccc(CC(O)c3ccc(-n4cncn4)cc3)c([N+](=O)[O-])c2)cn1 (racemic)	0
Cc1cc(CCCOc2c(C)cc(-c3noc(C(F)(F)F)n3)cc2C)on1 [PLECONARIL]	25

target: T1, VP1 capsid protein (Human rhinovirus sp.); assay: Inhibition of Rhinovirus B14 capsid infected in human HeLa Rh cells assessed as number of wells with full cytopathic effect at EC50 concentration after 1st passage measured after 3 days by MTS assay relative to control; format: cell-based; design: scale not given: the % may be the effect or the level left; conditions: not given; outline: as §1

SMILES	Activity [%]
Cn1cc(-c2ccc(CC(O)c3ccc(-n4cncn4)cc3)c([N+](=O)[O-])c2)cn1 (racemic)	0
Cc1cc(CCCOc2c(C)cc(-c3noc(C(F)(F)F)n3)cc2C)on1 [PLECONARIL]	0
